# Laboratory results from ChEMBL document CHEMBL1144620, “Synthesis and biodistribution of new radiolabeled high-affinity choline transporter inhibitors [11C]hemicholinium-3 and [18F]hemicholinium-3” (Bioorg Med Chem Lett, 2007).
# Tests used:
# [1] = Biodistribution in urine of 9L-glioma bearing rat at 1 to 3 mCi, iv after 20 mins; type: ADME, organism-based; conditions: in vivo
# Outline: (§1)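 In 9L-glioma rats injected iv (tail vein, conscious restraint) with 1–3 mCi of radiotracer, urine was drawn by syringe from the bladder at 5 or 20 min. Animals were killed by decapitation under halothane. Decay-corrected radioactivity was gamma-counted and expressed as percent of injected dose (%ID), averaged over three rats.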
# Septum [2] = experiment: Biodistribution in septum of 9L-glioma bearing rat at 1 to 3mCi, iv after 5 mins; type: ADME, organism-based; conditions: in vivo
# Outline: (§2)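 9L-glioma rats (200–300 g) given 1–3 mCi of [¹¹C]- or [¹⁸F]-labelled tracer iv by tail vein while consciously restrained. At 5 or 20 min they were decapitated under halothane anaesthesia. Tissues were excised and weighed, and decay-corrected radioactivity was counted by gamma counter. Values are %ID/g, averaged over three rats per time point.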
# Liver [3] = experiment: Biodistribution in liver of 9L-glioma bearing rat at 1 to 3 mCi, iv after 20 mins; type: ADME, organism-based; conditions: in vivo; outline: as §2
# Plasma [4] = experiment: Biodistribution in plasma of 9L-glioma bearing rat at 1 to 3 mCi, iv after 20 mins; type: ADME, organism-based; conditions: in vivo; outline: as §2
# Kidney [5] = experiment: Biodistribution in kidney of 9L-glioma bearing rat at 1 to 3 mCi, iv after 5 mins; type: ADME, organism-based; conditions: in vivo; outline: as §2
# 9L [6] = experiment: Biodistribution in tumor of 9L-glioma bearing rat at 1 to 3 mCi, iv after 20 mins; type: ADME, organism-based; conditions: in vivo; outline: as §2
# Blood [7] = experiment: Biodistribution in blood of 9L-glioma bearing rat at 1 to 3 mCi, iv after 5 mins; type: ADME, organism-based; conditions: in vivo; outline: as §2
# [8] = Biodistribution in R-ventricle of 9L-glioma bearing rat at 1 to 3 mCi, iv after 5 mins; type: ADME, organism-based, Heart right ventricle; conditions: in vivo; outline: as §2
# Solar plexus [9] = experiment: Biodistribution in solar plexus of 9L-glioma bearing rat at 1 to 3 mCi, iv after 20 mins; type: ADME, organism-based; conditions: in vivo; outline: as §2
# [10] = Ratio of biodistribution in tumor to muscle of 9L-glioma bearing rat at 1 to 3 mCi, iv after 20 mins; type: ADME, organism-based; conditions: in vivo
# [11] = Biodistribution in R-ventricle of 9L-glioma bearing rat at 1 to 3 mCi, iv after 20 mins; type: ADME, organism-based, Heart right ventricle; conditions: in vivo; outline: as §2
# [12] = Biodistribution in L-ventricle of 9L-glioma bearing rat at 1 to 3 mCi, iv after 20 mins; type: ADME, organism-based, Heart left ventricle; conditions: in vivo; outline: as §2
# Liver [13] = experiment: Biodistribution in liver of 9L-glioma bearing rat at 1 to 3 mCi, iv after 5 mins; type: ADME, organism-based; conditions: in vivo; outline: as §2
# [14] = Biodistribution in R-Atrium of 9L-glioma bearing rat at 1 to 3 mCi, iv after 5 mins; type: ADME, organism-based, Right cardiac atrium; conditions: in vivo; outline: as §2
# [15] = Ratio of biodistribution in tumor to blood of 9L-glioma bearing rat at 1 to 3 mCi, iv after 20 mins; type: ADME, organism-based; conditions: tumour
# [16] = Biodistribution in urine of 9L-glioma bearing rat at 1 to 3 mCi, iv after 5 mins; type: ADME, organism-based; conditions: in vivo; outline: as §1
# [17] = Biodistribution in skeletal Muscle of 9L-glioma bearing rat at 1 to 3 mCi, iv after 20 mins; type: ADME, organism-based, Muscle tissue; conditions: in vivo; outline: as §2
# [18] = Biodistribution in L-ventricle of 9L-glioma bearing rat at 1 to 3mCi, iv after 5 mins; type: ADME, organism-based, Heart left ventricle; conditions: in vivo; outline: as §2
# Kidney [19] = experiment: Biodistribution in kidney of 9L-glioma bearing rat at 1 to 3 mCi, iv after 20 mins; type: ADME, organism-based; conditions: in vivo; outline: as §2
# Plasma [20] = experiment: Biodistribution in plasma of 9L-glioma bearing rat at 1 to 3 mCi, iv after 5 mins; type: ADME, organism-based; conditions: in vivo; outline: as §2
# [21] = Biodistribution in A-V-node of 9L-glioma bearing rat at 1 to 3 mCi, iv after 5 mins; type: ADME, organism-based; conditions: in vivo; outline: as §2
# Lung [22] = experiment: Biodistribution in lung of 9L-glioma bearing rat at 1 to 3 mCi, iv after 20 mins; type: ADME, organism-based; conditions: in vivo; outline: as §2
# Blood [23] = experiment: Biodistribution in blood of 9L-glioma bearing rat at 1 to 3 mCi, iv after 20 mins; type: ADME, organism-based; conditions: in vivo; outline: as §2
# Solar plexus [24] = experiment: Biodistribution in solar plexus of 9L-glioma bearing rat at 1 to 3 mCi, iv after 5 mins; type: ADME, organism-based; conditions: in vivo; outline: as §2
# [25] = Biodistribution in L-Atrium of 9L-glioma bearing rat at 1 to 3 mCi, iv after 5 mins; type: ADME, organism-based; conditions: in vivo; outline: as §2
# [26] = Ratio of biodistribution in tumor to blood in 9L-glioma bearing rat at 1 to 3 mCi, iv after 5 mins; type: ADME, organism-based; conditions: tumor and blood (tumor-to-blood ratio)
# [27] = Biodistribution in L-Atrium of 9L-glioma bearing rat at 1 to 3 mCi, iv after 20 mins; type: ADME, organism-based, Left cardiac atrium; conditions: in vivo; outline: as §2
# [28] = Biodistribution in skeletal muscle of 9L-glioma bearing rat at 1 to 3 mCi, iv after 5 mins; type: ADME, organism-based, Muscle tissue; conditions: in vivo; outline: as §2
# [29] = Biodistribution in A-V-node of 9L-glioma bearing rat at 1 to 3 mCi, iv after 20 mins; type: ADME, organism-based; conditions: in vivo; outline: as §2
# Septum [30] = experiment: Biodistribution in septum of 9L-glioma bearing rat at 1 to 3 mCi, iv after 20 mins; type: ADME, organism-based; conditions: in vivo; outline: as §2
# Brain [31] = experiment: Biodistribution in brain of 9L-glioma bearing rat at 1 to 3 mCi, iv after 5 mins; type: ADME, organism-based; conditions: in vivo; outline: as §2
# [32] = Biodistribution in R-Atrium of 9L-glioma bearing rat at 1 to 3 mCi, iv after 20 mins; type: ADME, organism-based, Right cardiac atrium; conditions: in vivo; outline: as §2
# Lung [33] = experiment: Biodistribution in lung of 9L-glioma bearing rat at 1 to 3 mCi, iv after 5 mins; type: ADME, organism-based; conditions: in vivo; outline: as §2
# Brain [34] = experiment: Biodistribution in brain of 9L-glioma bearing rat at 1 to 3 mCi, iv after 20 mins; type: ADME, organism-based; conditions: in vivo; outline: as §2
# [35] = Ratio of biodistribution in tumor to muscle of 9L-glioma bearing rat at 1 to 3 mCi, iv after 5 mins; type: ADME, organism-based; conditions: in vivo
# 9L [36] = experiment: Biodistribution in tumor of 9L-glioma bearing rat at 1 to 3 mCi, iv after 5 mins; type: ADME, organism-based; conditions: in vivo; outline: as §2
smiles,measurement,setting,value
C[N+]1(C)CCOC(O)(c2ccc(-c3ccc(C4(O)C[N+](C)([11CH3])CCO4)cc3)cc2)C1.O=S(=O)([O-])C(F)(F)F.[I-] (stereo unspecified),Drug uptake,[1],25 % dose
same,Drug uptake,Septum [2],0.381 % ID/g
same,Drug uptake,Liver [3],1.239 % ID/g
same,Drug uptake,Plasma [4],1.453 % ID/g
same,Drug uptake,Kidney [5],7.64 % ID/g
same,Drug uptake,9L [6],0.457 % ID/g
same,Drug uptake,Blood [7],1.383 % ID/g
same,Drug uptake,[8],0.401 % ID/g
same,Drug uptake,Solar plexus [9],2.057 % ID/g
same,Ratio,[10],3.094
same,Drug uptake,[11],0.234 % ID/g
same,Drug uptake,[12],0.244 % ID/g
same,Drug uptake,Liver [13],0.848 % ID/g
same,Drug uptake,[14],0.963 % ID/g
same,Ratio,[15],0.622
same,Drug uptake,[16],6.38 % dose
same,Drug uptake,[17],0.159 % ID/g
same,Drug uptake,[18],0.415 % ID/g
same,Drug uptake,Kidney [19],3.656 % ID/g
same,Drug uptake,Plasma [20],3.648 % ID/g
same,Drug uptake,[21],1.074 % ID/g
same,Drug uptake,Lung [22],0.59 % ID/g
same,Drug uptake,Blood [23],0.749 % ID/g
same,Drug uptake,Solar plexus [24],0.522 % ID/g
same,Drug uptake,[25],1.026 % ID/g
same,Kp at 5 min,[26],0.466
same,Drug uptake,[27],0.457 % ID/g
same,Drug uptake,[28],0.207 % ID/g
same,Drug uptake,[29],0.478 % ID/g
same,Drug uptake,Septum [30],0.223 % ID/g
same,Drug uptake,Brain [31],0.06 % ID/g
same,Drug uptake,[32],0.398 % ID/g
same,Drug uptake,Lung [33],1.081 % ID/g
same,Drug uptake,Brain [34],0.035 % ID/g
same,Ratio,[35],3.199
same,Drug uptake,9L [36],0.649 % ID/g
